ChEMBL document CHEMBL4732243, “Design, synthesis, and structure activity relationship analysis of new betulinic acid derivatives as potent HIV inhibitors” (Eur J Med Chem, 2021)

Assays:
MT4 = experiment: Cytotoxicity against human MT4 cells assessed as reduction in cell viability incubated for 2 days by CytoTox-Glo cytotoxicity assay; assay type: cell-based; details: mt4, 48 h, time 2 day
Method in brief: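 Mock-infected MT-4 cells cultured 2 days with a range of compound concentrations. Viability measured by CytoTox-Glo, following the kit protocol, as percent viable cells. CC50 is the concentration giving a 50% reduction in cell viability.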

[1] = system: Human immunodeficiency virus 1; experiment: Potency index, ratio of IC50 for bevirimat to IC50 for test compound for antiviral activity against HIV-1 NL4-3 infected in human MT4 cells assessed as reduction in p24 gag protein incubated for 4 days by ELISA; assay type: functional; details: time 4 day
Method in brief: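 MT-4 cells infected with HIV-1 NL4-3 at MOI 0.01 and cultured with the test compounds. Bevirimat was run in parallel as the reference control. Supernatant p24 was measured on day 4 post-infection by antigen-capture ELISA. IC50 is the concentration that inhibits NL4-3 replication by 50%. The index is the bevirimat IC50 divided by the test-compound IC50.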

[2] = system: Human immunodeficiency virus 1; experiment: Antiviral activity against HIV-1 NL4-3 infected in human MT4 cells assessed as reduction in p24 gag protein incubated for 4 days by ELISA; assay type: functional, organism-based; details: Human immunodeficiency virus 1, NL4-3, MT4, 96 h
Method in brief: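 MT-4 cells infected with HIV-1 NL4-3 at MOI 0.01, serial compound concentrations, in 96-well format. Supernatant p24 antigen measured by capture ELISA on day 4 post-infection. IC50 is the concentration that inhibits NL4-3 replication by 50%. Bevirimat run in parallel as the reference.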

Row | Structure (SMILES) | CC50 (MT4) [nM] | Ratio IC50 [1] | IC50 ([2]; read-out: IC50) [nM] | IC50 ([2]; read-out: pIC50 (converted)) [nM]
1 | C=C(C)[C@@H]1CC[C@]2(C(=O)N3CCN(C(=O)/C=C/c4ccc(O)c(O)c4)CC3)CC[C@]3(C)[C@H](CC[C@@H]4[C@@]5(C)CC[C@H](OC(=O)CC(C)(C)C(=O)O)C(C)(C)[C@@H]5CC[C@]43C)[C@@H]12 | > 2000 | 2 |  | 
2 | C=C(C)[C@@H]1CC[C@]2(C(=O)N3CCN(C(=O)/C=C/c4ccc5c(c4)OCO5)CC3)CC[C@]3(C)[C@H](CC[C@@H]4[C@@]5(C)CC[C@H](OC(=O)CC(C)(C)C(=O)O)C(C)(C)[C@@H]5CC[C@]43C)[C@@H]12 | > 2000 | 2 |  | 
3 | C=C(C)[C@@H]1CC[C@]2(C(=O)NCCCNC(=O)/C=C/c3ccc4c(c3)OCO4)CC[C@]3(C)[C@H](CC[C@@H]4[C@@]5(C)CC[C@H](OC(=O)CC(C)(C)C(=O)O)C(C)(C)[C@@H]5CC[C@]43C)[C@@H]12 | > 2000 |  | 17 | 17
4 | C=C(C)[C@@H]1CC[C@]2(C(=O)N3CCN(C(=O)CCc4ccc5c(c4)OCO5)CC3)CC[C@]3(C)[C@H](CC[C@@H]4[C@@]5(C)CC[C@H](OC(=O)CC(C)(C)C(=O)O)C(C)(C)[C@@H]5CC[C@]43C)[C@@H]12 | > 2000 |  | 22 | 21.9
5 | C=C(C)[C@@H]1CC[C@]2(C(=O)OCCCNc3nccs3)CC[C@]3(C)[C@H](CC[C@@H]4[C@@]5(C)CC[C@H](OC(=O)CC(C)(C)C(=O)O)C(C)(C)[C@@H]5CC[C@]43C)[C@@H]12 | > 2000 |  | 39 | 38.9
6 | C=C(C)[C@@H]1CC[C@]2(C(=O)N3CCN(C(=O)/C=C/c4csc5ccccc45)CC3)CC[C@]3(C)[C@H](CC[C@@H]4[C@@]5(C)CC[C@H](OC(=O)CC(C)(C)C(=O)O)C(C)(C)[C@@H]5CC[C@]43C)[C@@H]12 | > 2000 |  | 180 | 182
7 | C=C(C)[C@@H]1CC[C@]2(C(=O)N3CCN(C(=O)/C(C)=C/c4ccc5c(c4)OCO5)CC3)CC[C@]3(C)[C@H](CC[C@@H]4[C@@]5(C)CC[C@H](OC(=O)CC(C)(C)C(=O)O)C(C)(C)[C@@H]5CC[C@]43C)[C@@H]12 | > 2000 |  | 57 | 57.5
8 | C=C(C)[C@@H]1CC[C@]2(C(=O)N3CCN(C(=O)/C=C/c4ccc5c(c4)CCO5)CC3)CC[C@]3(C)[C@H](CC[C@@H]4[C@@]5(C)CC[C@H](OC(=O)CC(C)(C)C(=O)O)C(C)(C)[C@@H]5CC[C@]43C)[C@@H]12 | > 2000 |  | 67 | 67.6
9 | C=C(C)[C@@H]1CC[C@]2(C(=O)N3CCN(CCCCC(=O)N4CCN(c5cc(NCc6ccccc6)ncn5)CC4)CC3)CC[C@]3(C)[C@H](CC[C@@H]4[C@@]5(C)CC[C@H](OC(=O)CC(C)(C)C(=O)O)C(C)(C)[C@@H]5CC[C@]43C)[C@@H]12 | > 2000 |  | 12 | 
10 | C=C(C)[C@@H]1CC[C@]2(C(=O)N3CCN(C(=O)/C=C/c4ccc(O)c(OCc5cccc(Cl)c5)c4)CC3)CC[C@]3(C)[C@H](CC[C@@H]4[C@@]5(C)CC[C@H](OC(=O)CC(C)(C)C(=O)O)C(C)(C)[C@@H]5CC[C@]43C)[C@@H]12 | > 2000 |  | 190 | 
11 | C=C(C)[C@@H]1CC[C@]2(C(=O)N3CCN(C(=O)/C=C/c4ccc(OCOC)c(OCc5cccc(Cl)c5)c4)CC3)CC[C@]3(C)[C@H](CC[C@@H]4[C@@]5(C)CC[C@H](OC(=O)CC(C)(C)C(=O)O)C(C)(C)[C@@H]5CC[C@]43C)[C@@H]12 | > 2000 |  | 460 | 
12 | C=C(C)[C@@H]1CC[C@]2(C(=O)N3CCN(C(=O)/C=C/c4ccc5c(c4)OCCO5)CC3)CC[C@]3(C)[C@H](CC[C@@H]4[C@@]5(C)CC[C@H](OC(=O)CC(C)(C)C(=O)O)C(C)(C)[C@@H]5CC[C@]43C)[C@@H]12 | > 2000 |  | 50 | 50.1
13 | C=C(C)[C@@H]1CC[C@]2(C(=O)OCCCOC(=O)/C=C/c3ccc(OC)cc3)CC[C@]3(C)[C@H](CC[C@@H]4[C@@]5(C)CC[C@H](OC(=O)CC(C)(C)C(=O)O)C(C)(C)[C@@H]5CC[C@]43C)[C@@H]12 | > 2000 |  | 850 | 851
14 | C=C(C)[C@@H]1CC[C@]2(C(=O)N3CCN(C(=O)c4cc5cc(OC)ccc5[nH]4)CC3)CC[C@]3(C)[C@H](CC[C@@H]4[C@@]5(C)CC[C@H](OC(=O)CC(C)(C)C(=O)O)C(C)(C)[C@@H]5CC[C@]43C)[C@@H]12 | > 2000 |  | 53 | 52.5
15 | C=C(C)[C@@H]1CC[C@]2(C(=O)N3CCN(C(=O)/C=C/c4cccs4)CC3)CC[C@]3(C)[C@H](CC[C@@H]4[C@@]5(C)CC[C@H](OC(=O)CC(C)(C)C(=O)O)C(C)(C)[C@@H]5CC[C@]43C)[C@@H]12 | > 2000 |  | 32 | 32.4
16 | C=C(C)[C@@H]1CC[C@]2(C(=O)N3CCN(C(=O)/C=C/c4ccc5occc5c4)CC3)CC[C@]3(C)[C@H](CC[C@@H]4[C@@]5(C)CC[C@H](OC(=O)CC(C)(C)C(=O)O)C(C)(C)[C@@H]5CC[C@]43C)[C@@H]12 | > 2000 |  | 150 | 151
17 | C=C(C)[C@@H]1CC[C@]2(C(=O)N3CCN(C(=O)/C=C/c4ccc5c(c4)OC(F)(F)O5)CC3)CC[C@]3(C)[C@H](CC[C@@H]4[C@@]5(C)CC[C@H](OC(=O)CC(C)(C)C(=O)O)C(C)(C)[C@@H]5CC[C@]43C)[C@@H]12 | > 2000 |  | 590 | 589
18 | C=C(C)[C@@H]1CC[C@]2(C(=O)N3CCN(C(=O)/C=C/c4ccc5[nH]ccc5c4)CC3)CC[C@]3(C)[C@H](CC[C@@H]4[C@@]5(C)CC[C@H](OC(=O)CC(C)(C)C(=O)O)C(C)(C)[C@@H]5CC[C@]43C)[C@@H]12 | > 2000 |  | 50 | 50.1
19 | C=C(C)[C@@H]1CC[C@]2(C(=O)N3CCN(C(=O)CC(C)(C)C(=O)O)CC3)CC[C@]3(C)[C@H](CC[C@@H]4[C@@]5(C)CC[C@H](ON6CCN(C(=O)CC(C)(C)C(=O)O)CC6)C(C)(C)[C@@H]5CC[C@]43C)[C@@H]12 | > 2000 |  | 14 | 14.1
20 | C=C(C)[C@@H]1CC[C@]2(C(=O)N3CCN(C(=O)CCC(=O)Nc4nccs4)CC3)CC[C@]3(C)[C@H](CC[C@@H]4[C@@]5(C)CC[C@H](OC(=O)CC(C)(C)C(=O)O)C(C)(C)[C@@H]5CC[C@]43C)[C@@H]12 | > 2000 |  | 40 | 39.8
21 | C=C(C)[C@@H]1CC[C@]2(C(=O)OCCCN3CCN(c4cc(NCc5ccccc5)ncn4)CC3)CC[C@]3(C)[C@H](CC[C@@H]4[C@@]5(C)CC[C@H](OC(=O)CC(C)(C)C(=O)O)C(C)(C)[C@@H]5CC[C@]43C)[C@@H]12 | > 2000 |  | 430 | 
22 | C=C(C)[C@@H]1CC[C@]2(C(=O)N3CCN(C(=O)/C(=C/c4ccc5c(c4)OCO5)CC)CC3)CC[C@]3(C)[C@H](CC[C@@H]4[C@@]5(C)CC[C@H](OC(=O)CC(C)(C)C(=O)O)C(C)(C)[C@@H]5CC[C@]43C)[C@@H]12 | > 2000 |  | 130 | 129
23 | C=C(C)[C@@H]1CC[C@]2(C(=O)N3CCN(c4cc(NCc5ccccc5)ncn4)CC3)CC[C@]3(C)[C@H](CC[C@@H]4[C@@]5(C)CC[C@H](OC(=O)CC(C)(C)C(=O)O)C(C)(C)[C@@H]5CC[C@]43C)[C@@H]12 | > 2000 |  | 37 | 
24 | C=C(C)[C@@H]1CC[C@]2(C(=O)N3CCN(C(=O)/C=C/c4cn(C)c5ccccc45)CC3)CC[C@]3(C)[C@H](CC[C@@H]4[C@@]5(C)CC[C@H](OC(=O)CC(C)(C)C(=O)O)C(C)(C)[C@@H]5CC[C@]43C)[C@@H]12 | > 2000 |  | 140 | 141
25 | C=C(C)[C@@H]1CC[C@]2(C(=O)N3CCN(C(=O)/C=C/c4cccc(OCOC)c4)CC3)CC[C@]3(C)[C@H](CC[C@@H]4[C@@]5(C)CC[C@H](OC(=O)CC(C)(C)C(=O)O)C(C)(C)[C@@H]5CC[C@]43C)[C@@H]12 | > 2000 |  | 90 | 89.1
26 | C=C(C)[C@@H]1CC[C@]2(C(=O)N3CCNCC3)CC[C@]3(C)[C@H](CC[C@@H]4[C@@]5(C)CC[C@H](Oc6ccc(O)c(O)c6)C(C)(C)[C@@H]5CC[C@]43C)[C@@H]12 | > 2000 |  | 490 | 490
27 | C=C(C)[C@@H]1CC[C@]2(C(=O)N3CCN(C(=O)/C=C/c4cccc(O)c4)CC3)CC[C@]3(C)[C@H](CC[C@@H]4[C@@]5(C)CC[C@H](OC(=O)CC(C)(C)C(=O)O)C(C)(C)[C@@H]5CC[C@]43C)[C@@H]12 | > 2000 |  | 53 | 52.5
28 | C=C(C)[C@@H]1CC[C@]2(C(=O)N3CCN(C(=O)/C=C/c4c[nH]c5ccccc45)CC3)CC[C@]3(C)[C@H](CC[C@@H]4[C@@]5(C)CC[C@H](OC(=O)CC(C)(C)C(=O)O)C(C)(C)[C@@H]5CC[C@]43C)[C@@H]12 | > 2000 |  | 69 | 69.2
